Measured values: ChEMBL document CHEMBL3108761, “Phenanthroline-2,9-bistriazoles as selective G-quadruplex ligands” (Eur J Med Chem, 2014)
The source made the active and inactive calls. No cut-off for these calls is given here.

How the values were obtained:
[1] = Binding affinity to hairpin 5'-biotin-d[T10ATAGCTATAT7ATAGCTATA]-3' (unknown origin) assessed as dissociation constant by surface plasmon resonance assay; set-up: species or system Homo sapiens
Outline: (§1)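 Biotinylated DNA was annealed in 20 mM Tris-HCl, 200 mM KCl, pH 7.4, and captured on a streptavidin chip at ~400 RU. Running buffer: 20 mM KH2PO4, 150 mM KCl, 0.005% P20, 0.5 mM EDTA, pH 7.4. Ligand at 10–1000 nM was injected for 120 s in random order, with blank flow-cell subtraction. KD came from a steady-state affinity fit of Req against concentration; "not detected" means no significant binding at 1 µM.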

[2] = Binding affinity to human telomeric 5'-biotin-d[T7(T2AG3)4]-3' assessed as dissociation constant (KD) by surface plasmon resonance assay; outline: as §1
[3] = species on record: Homo sapiens; experiment: Binding affinity to human telomeric 5'-FAMd(G3[T2AG3]3)-TAMRA-3' assessed as melting temperature at 1 uM by FRET assay
Outline: (§2)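 K+ buffer: 10 mM KCl, 100 mM LiCl, 10 mM cacodylate, pH 7.3. FAM/TAMRA dual-labelled probes were diluted to 400 nM, annealed at 85 °C for 10 min and cooled to room temperature, then mixed with ligand at the stated concentration. FAM was excited at 492 nm and read at 516 nm every 0.5 °C from 25 to 100 °C, with a 30 s hold before each reading. ΔTm was taken against a buffer-only control, in triplicate.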

[4] = species on record: Homo sapiens; experiment: Binding affinity to human telomeric 5'-FAMd(G3[T2AG3]3)-TAMRA-3' in Na+ solution assessed as melting temperature at 0.5 uM by FRET assay
Outline: (§3)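 Telomeric FRET probe in Na+ buffer: 100 mM NaCl, 10 mM LiCl, 10 mM cacodylate, pH 7.3. Probe was diluted to 400 nM and annealed at 85 °C for 10 min, then cooled to room temperature; ligand was added at the stated concentration. Emission at 516 nm (excitation 492 nm) was read in 0.5 °C steps from 25 to 100 °C, with a 30 s hold per step. ΔTm versus buffer control, triplicate.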

[5] = species on record: Homo sapiens; experiment: Binding affinity to c-KIT G-quadruplex 5'-FAM-G3CG3CGCGAG3AG4-TAMRA-3' (unknown origin) assessed as melting temperature at 1 uM by FRET assay; outline: as §2
[6] = Binding affinity to c-KIT G-quadruplex 5'-biotin-d[T9G3CG3CGCGAG3AG4]-3' (unknown origin) assessed as dissociation constant by surface plasmon resonance assay; set-up: species or system Homo sapiens; outline: as §1
[7] = species on record: Homo sapiens; experiment: Binding affinity to human telomeric 5'-FAMd(G3[T2AG3]3)-TAMRA-3' in Na+ solution assessed as melting temperature at 2 uM by FRET assay; outline: as §3
[8] = species on record: Homo sapiens; experiment: Ratio of Kd for c-KIT G-quadruplex 5'-biotin-d[T9G3CG3CGCGAG3AG4]-3' (unknown origin) to Kd for human telomeric 5'-biotin-d[T7(T2AG3)4]-3'
[9] = species on record: Homo sapiens; experiment: Binding affinity to c-KIT G-quadruplex 5'-FAM-G3CG3CGCGAG3AG4-TAMRA-3' (unknown origin) assessed as melting temperature at 2 uM by FRET assay; outline: as §2
[10] = species on record: Homo sapiens; experiment: Binding affinity to human telomeric 5'-FAMd(G3[T2AG3]3)-TAMRA-3' in Na+ solution assessed as melting temperature at 1 uM by FRET assay; outline: as §3
[11] = species on record: Homo sapiens; experiment: Binding affinity to hairpin 5'-FAM-TATAGCTATAT7ATAGCTATA-TAMRA-3' (unknown origin) assessed as melting temperature at 0.5 uM by FRET assay; outline: as §2
[12] = species on record: Homo sapiens; experiment: Binding affinity to hairpin 5'-FAM-TATAGCTATAT7ATAGCTATA-TAMRA-3' (unknown origin) assessed as melting temperature at 1 uM by FRET assay; outline: as §2
[13] = species on record: Homo sapiens; experiment: Binding affinity to c-KIT G-quadruplex 5'-FAM-G3CG3CGCGAG3AG4-TAMRA-3' (unknown origin) assessed as melting temperature at 0.5 uM by FRET assay; outline: as §2
[14] = species on record: Homo sapiens; experiment: Binding affinity to human telomeric 5'-FAMd(G3[T2AG3]3)-TAMRA-3' assessed as melting temperature at 2 uM by FRET assay; outline: as §2
[15] = species on record: Homo sapiens; experiment: Binding affinity to human telomeric 5'-FAMd(G3[T2AG3]3)-TAMRA-3' assessed as melting temperature at 0.5 uM by FRET assay; outline: as §2
[16] = species on record: Homo sapiens; experiment: Binding affinity to hairpin 5'-biotin-d[T10ATAGCTATAT7ATAGCTATA]-3' (unknown origin) assessed as melting temperature at 1 uM by surface plasmon resonance assay; outline: as §1
[17] = species on record: Homo sapiens; experiment: Binding affinity to human telomeric 5'-AG3(T2AG3)3-3' by circular dichroism spectroscopy
Outline: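 DNA at 2 µM final in 10 mM Tris-HCl, 100 mM KCl, pH 7.4 was annealed at 95 °C for 10 min and slowly cooled. Ligand was then added at several final concentrations. Spectra were recorded from 220 to 320 nm in a 5 mm cell at 25 °C, averaged over five scans and buffer-corrected, to assess whether the G-quadruplex fold was retained.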

[18] = species on record: Homo sapiens; experiment: Displacement of thiazole orange from human telomeric 5'-AG3(T2AG3)3-3' (unknown origin) assessed as reduction of fluorescence at 2.5 uM by G4-FID assay
Outline: (§4)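 Done at 20 °C in 10 mM sodium cacodylate pH 7.3 with 100 mM KCl; 22AG was also run with 100 mM NaCl. 0.25 µM prefolded DNA carried thiazole orange: 0.50 µM for 22AG and c-KIT, 0.75 µM for ds26. Ligand was titrated from 0.2 to 10 equivalents, with 3 min equilibration per step. Displacement = 100 − (FA/FA0 × 100), from emission area 510–750 nm (excitation 501 nm). DC50 was taken as 50% displacement; otherwise the displacement at 2.5 µM ligand is given.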

[19] = species on record: Homo sapiens; experiment: Displacement of thiazole orange from c-KIT G-quadruplex 5'-G3CG3CGCGAG3AG4-3' (unknown origin) assessed as reduction of fluorescence by G4-FID assay; outline: as §4
[20] = species on record: Homo sapiens; experiment: Displacement of thiazole orange from human telomeric 5'-AG3(T2AG3)3-3' (unknown origin) in Na+ solution assessed as reduction of fluorescence by G4-FID assay; outline: as §4
[21] = species on record: Homo sapiens; experiment: Binding affinity to c-KIT G-quadruplex 5'-G3CG3CGCGAG3AG4-3' (unknown origin) by circular dichroism spectroscopy
[22] = species on record: Homo sapiens; experiment: Displacement of thiazole orange from 5'-CA2TCG2ATCGA2T2CGATC2GAT2G-3' (unknown origin) assessed as reduction of fluorescence at 2.5 uM by G4-FID assay; outline: as §4
[23] = species on record: Homo sapiens; experiment: Displacement of thiazole orange from human telomeric 5'-AG3(T2AG3)3-3' (unknown origin) in K+ solution assessed as reduction of fluorescence by G4-FID assay; outline: as §4

Structure (SMILES): NCCCn1cc(-c2ccc3ccc4ccc(-c5cn(CCCN)nn5)nc4c3n2)nn1
- Kd [1]: 914 nM
- Kd [2]: 75 nM
- ΔTm [3]: 13.3 °C
- ΔTm [4]: 5.1 °C
- ΔTm [5]: 11.8 °C
- Kd [6]: 45 nM
- ΔTm [7]: 11.9 °C
- Ratio [8]: 2
- ΔTm [9]: 13.9 °C
- ΔTm [10]: 8.4 °C
- ΔTm [11]: 1.1 °C
- ΔTm [12]: 1.2 °C
- ΔTm [13]: 9.8 °C
- ΔTm [14]: 16.1 °C
- ΔTm [15]: 10.3 °C

Structure (SMILES): N=C(N)NCCCCn1cc(-c2ccc3ccc4ccc(-c5cn(CCCCNC(=N)N)nn5)nc4c3n2)nn1
- Kd [1]: 1020 nM
- Kd [2]: 61 nM
- ΔTm [3]: 17.3 °C
- ΔTm [5]: 16.8 °C
- Kd [6]: 29 nM
- Ratio [8]: 2
- ΔTm [9]: 18.5 °C
- ΔTm [11]: 1.7 °C
- ΔTm [12]: 3.7 °C
- ΔTm [13]: 13.8 °C
- ΔTm [14]: 21.8 °C
- ΔTm [15]: 12.2 °C

Structure (SMILES): NCCCCn1cc(-c2ccc3ccc4ccc(-c5cn(CCCCN)nn5)nc4c3n2)nn1
- Kd [1]: 1060 nM
- Kd [2]: 115 nM
- ΔTm [3]: 12.9 °C
- ΔTm [5]: 13.6 °C
- Kd [6]: 50 nM
- Ratio [8]: 2
- ΔTm [9]: 15.2 °C
- ΔTm [11]: 1 °C
- ΔTm [12]: 1.3 °C
- ΔTm [13]: 11.1 °C
- ΔTm [14]: 15.8 °C
- ΔTm [15]: 10.1 °C

Structure (SMILES): NCCn1cc(-c2ccc3ccc4ccc(-c5cn(CCN)nn5)nc4c3n2)nn1
- Kd [1]: 1180 nM
- Kd [2]: 139 nM
- ΔTm [3]: 5.5 °C
- ΔTm [5]: 4.9 °C
- Kd [6]: 47 nM
- Ratio [8]: 2
- ΔTm [9]: 6.2 °C
- ΔTm [11]: 0.4 °C
- ΔTm [12]: 0.6 °C
- ΔTm [13]: 3.7 °C
- ΔTm [14]: 6.8 °C
- ΔTm [15]: 4.4 °C

Structure (SMILES): CC(C)/N=C(/NCCn1cc(-c2ccc3ccc4ccc(-c5cn(CCN/C(=N\C(C)C)NC(C)C)nn5)nc4c3n2)nn1)NC(C)C
- inhibition [16]: inactive
- Kd [2]: 567 nM
- ΔTm [3]: 9.7 °C
- ΔTm [5]: 10.4 °C
- Kd [6]: 40 nM
- Ratio [8]: 13
- ΔTm [9]: 12.5 °C
- ΔTm [11]: 0.7 °C
- ΔTm [12]: 1.1 °C
- ΔTm [13]: 7.4 °C
- ΔTm [14]: 13.6 °C
- ΔTm [15]: 4.2 °C

Structure (SMILES): C[n+]1ccc(-c2c3nc(c(-c4cc[n+](C)cc4)c4ccc([nH]4)c(-c4cc[n+](C)cc4)c4ccc([nH]4)c(-c4cc[n+](C)cc4)c4nc2C=C4)C=C3)cc1
- ΔTm [3]: 23.1 °C
- ΔTm [5]: > 25 °C
- ΔTm [11]: 9.3 °C
- ΔTm [12]: 14.8 °C
- ΔTm [13]: > 25 °C
- ΔTm [14]: > 35 °C
- ΔTm [15]: 19.7 °C

Structure (SMILES): CC(C)/N=C(/NCCCCn1cc(-c2ccc3ccc4ccc(-c5cn(CCCCN/C(=N\C(C)C)NC(C)C)nn5)nc4c3n2)nn1)NC(C)C
- inhibition [16]: inactive
- Kd [2]: 176 nM
- ΔTm [3]: 15.1 °C
- ΔTm [5]: 13.9 °C
- Kd [6]: 35 nM
- Ratio [8]: 2
- ΔTm [9]: 15.9 °C
- ΔTm [11]: 0.8 °C
- ΔTm [12]: 1.3 °C
- ΔTm [13]: 10.3 °C
- ΔTm [14]: 18.1 °C
- ΔTm [15]: 5.1 °C

Structure (SMILES): N=C(N)NCCCn1cc(-c2ccc3ccc4ccc(-c5cn(CCCNC(=N)N)nn5)nc4c3n2)nn1
- Activity [17]: Active
- Kd [1]: 1060 nM
- Kd [2]: 57 nM
- inhibition [18]: 47%
- ΔTm [3]: 18 °C
- ΔTm [4]: 6.6 °C
- Q50 [19]: 0.25 µM
- Q50 [20]: > 2.5 µM
- ΔTm [5]: 16.1 °C
- Kd [6]: 28 nM
- ΔTm [7]: 16.4 °C
- Ratio [8]: 2
- Activity [21]: Active
- ΔTm [9]: 18.4 °C
- ΔTm [10]: 11.4 °C
- inhibition [22]: 21%
- Q50 [23]: 0.94 µM
- ΔTm [11]: 1.6 °C
- ΔTm [12]: 2.8 °C
- ΔTm [13]: 11.4 °C
- ΔTm [14]: 22 °C
- ΔTm [15]: 12.2 °C

Structure (SMILES): CC(C)/N=C(/NCCCn1cc(-c2ccc3ccc4ccc(-c5cn(CCCN/C(=N\C(C)C)NC(C)C)nn5)nc4c3n2)nn1)NC(C)C
- inhibition [16]: inactive
- Kd [2]: 440 nM
- ΔTm [3]: 9.5 °C
- ΔTm [4]: 2.8 °C
- ΔTm [5]: 12 °C
- Kd [6]: 33 nM
- ΔTm [7]: 8.8 °C
- Ratio [8]: 13
- ΔTm [9]: 14.6 °C
- ΔTm [10]: 4.3 °C
- ΔTm [11]: 0.7 °C
- ΔTm [12]: 1.3 °C
- ΔTm [13]: 8.3 °C
- ΔTm [14]: 14.5 °C
- ΔTm [15]: 3.2 °C

Structure (SMILES): N=C(N)NCCn1cc(-c2ccc3ccc4ccc(-c5cn(CCNC(=N)N)nn5)nc4c3n2)nn1
- Kd [1]: 1120 nM
- Kd [2]: 75 nM
- ΔTm [3]: 15 °C
- ΔTm [5]: 13.9 °C
- Kd [6]: 50 nM
- Ratio [8]: 2
- ΔTm [9]: 16.4 °C
- ΔTm [11]: 1.2 °C
- ΔTm [12]: 2.5 °C
- ΔTm [13]: 11 °C
- ΔTm [14]: 18.9 °C
- ΔTm [15]: 11 °C
